The source of these data is paper PMC5217177 (Journal of natural products, 2016).

In data set [1] the test system is Bacillus subtilis ATCC 6633. The experiment in a line: MIC determination, broth dilution in 96-well plates. The class given is cell-based. Conditions: LB medium, 28–37 °C, 16–48 h, OD600 read-out, max conc ~10 μg/mL. The essentials:
(§1)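 Starter cultures were grown 16 h at 37 °C and 250 rpm, then diluted in medium to OD600 ~0.1. Test compound was serially diluted in DMSO, with DMSO alone as the negative control. Positive controls were kanamycin for the bacteria and amphotericin B for the yeast. Plates were shaken at 160 rpm during incubation. OD600 was normalized to vehicle wells, and the lowest inhibitory concentration was taken as the MIC.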
A general note: In broth dilution the organism is exposed to a series of concentrations in liquid medium.

Data set [2] concerns Salmonella enterica ATCC 10708. Described as above. Conditions: nutrient broth, 28–37 °C, 16–48 h, OD600 read-out, max conc ~10 μg/mL. It counts as cell-based. The essentials: as §1
The test system of data set [3] is Escherichia coli ATCC 12435. Described as above. It counts as cell-based. Conditions: LB medium, 28–37 °C, 16–48 h, OD600 read-out, max conc ~10 μg/mL. The essentials: as §1
The subject of data set [4] is Saccharomyces cerevisiae ATCC 204508. The description is as above. Conditions: YAPD medium, 28–37 °C, 16–48 h, OD600 read-out, max conc ~10 μg/mL. It counts as cell-based. The essentials: as §1
The test system of data set [5] is S. aureus and B. subtilis. Conditions: cited from earlier work.
Data set [6] can be described thus: Stability under acidic conditions. It counts as physicochemical. The conditions noted are these: observed during HPLC purification with TFA; UV/Vis monitoring.
The subject of data set [7] is Gram-positive strains. The experiment in a line: Antibacterial activity, comparisons across the tested strains. It counts as cell-based. The conditions noted are these: from MIC of Table 3.
The subject of data set [8] is two human cancer cell lines. The experiment in a line: Cytotoxicity, comparison across PC3 and A549. The conditions noted are these: PC3 and A549, 48 h. The class given is cell-based.

Entries after “also recorded” stand apart in the source; their conditions may differ.

Consider actinomycin Y3, for which the “MIC, B. subtilis” value in data set [1] was >9.33 µg/mL. The “MIC, S. enterica” value in data set [2] is >9.33 µg/mL. Also, the “MIC, E. coli” value in data set [3] was >9.33 µg/mL. For the same substance, in data set [4], the “MIC, S. cerevisae” value was >9.33 µg/mL.

actinomycin Y5: the “antibacterial activity based on zones of inhibition” value in data set [5] is recorded as “modest antibacterial activity”.

Consider actinomycin Y4, for which the “MIC, B. subtilis” value in data set [1] was >9.32 µg/mL. For the same substance, in data set [2], the “MIC, S. enterica” value was >9.32 µg/mL. Further, the “MIC, E. coli” value in data set [3] is >9.32 µg/mL. Also, in data set [4], the “MIC, S. cerevisae” value is >9.32 µg/mL.

Consider actinomycin Y6 [Compound 1], for which the “MIC, B. subtilis” value in data set [1] amounted to 0.59 µg/mL. The “MIC, S. enterica” value in data set [2] is >9.46 µg/mL. Besides, in data set [3], the “MIC, E. coli” value was >9.46 µg/mL. Besides, the “MIC, S. cerevisae” value in data set [4] came to 9.46 µg/mL. Also, the “stability under acidic conditions” value in data set [6] is recorded as “not stable under acidic conditions; also recorded: unstable under acidic condition”. In data set [7], the “fold more potent than actinomycin Y3 (antibacterial)” value was ≥ 9 fold. Also, the “fold change in EC50 compared to actinomycin D (less potent)” value in data set [8] is reported as 278–355 fold.
